# Screening data: PubChem BioAssay, The Scripps Research Institute Molecular Screening Center
# A selection: hits, their analogues and other compounds. The true share with any hit is near 3.4%.
# CHRM1 PAM = potentiates human M1 receptor response to acetylcholine. 0.088% of 360,000 active. CHO-K1 hM1, Fluo-8 calcium fluorescence, ACh EC20; 0% = ACh EC20, 100% = maximal ACh. activation, % at 3 µM. P11229; in the data active = activation above about 19%, passing the limit was not always enough
# TAAR1 antag = antagonists of human TAAR1; Q96RJ0; CHO RD-HGA16 TAAR1, Fluo-8 calcium fluorescence, antagonist; inhibition, % at 3 µM; 1.5% of 360,000 active; AID 624466;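 active = inhibition above a per-plate cutoff, the mean inhibition of test compounds on that plate plus 3 SD, cut at about 49% in these data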;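 note: 0% = DMSO plus EC80 beta-PEA response and 100% = DMSO alone without agonist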
# Target sequence (Q96RJ0 whole entry, looked up): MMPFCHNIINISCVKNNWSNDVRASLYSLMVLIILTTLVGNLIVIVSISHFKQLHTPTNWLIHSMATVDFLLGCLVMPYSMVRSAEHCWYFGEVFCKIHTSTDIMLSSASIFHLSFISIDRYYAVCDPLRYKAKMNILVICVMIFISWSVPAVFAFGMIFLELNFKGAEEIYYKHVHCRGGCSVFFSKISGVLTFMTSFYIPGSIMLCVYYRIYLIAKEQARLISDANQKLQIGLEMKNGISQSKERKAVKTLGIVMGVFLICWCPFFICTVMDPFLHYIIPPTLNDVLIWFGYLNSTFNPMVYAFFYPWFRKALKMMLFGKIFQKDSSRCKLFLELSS
#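 Test system – hTAAR1-expressing CHO RD-HGA16 cells, Gα16-coupled · Reagent – β-PEA at EC80 concentration, post-compound challenge · Compound dosing – 3 µM, single point · Timing – 140 s kinetic read after compound, 140 s after agonist · Detection – Fluo-8 intracellular calcium dye fluorescence, real-time kinetic reads · Control set – DMSO and EC80 PEA controls · Repeats – n of 1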
# CHRM1 agonist = human M1 muscarinic receptor agonism. AID 588814. CHO-K1 hM1, Fluo-8 calcium fluorescence, agonist mode; 0% DMSO, 100% acetylcholine EC100. activation, % at 3 µM. P11229. 0.33% of 360,000 active;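 active = activation above the run's mean compound activation plus 3 SD, cut at about 16% in these data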;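 note: peak over basal fluorescence ratio within a 140 s kinetic read after compound addition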
# CHRM1 antagonist = antagonists of human M1 muscarinic receptor; P11229; CHO-K1 hM1, Fluo-8 calcium fluorescence, ACh EC80 antagonist; inhibition, % at 3 µM; 1.3% of 360,000 active;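 active = percent inhibition above its own plate's cutoff, namely the mean of that plate's compound wells plus 3 SD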;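 note: peak over basal fluorescence ratio during 140 s after agonist addition; 0% = ACh EC80 plus DMSO and 100% = DMSO alone without agonist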
# TAAR1 agonist = agonists of human TAAR1. Q96RJ0. CHO RD-HGA16 TAAR1, Fluo-8 calcium fluorescence; vehicle wells 0%, saturating PEA agonist 100%. activation, % at 3 µM. 0.99% of 360,000 active;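 active = activation above the mean activation of all test compounds in the run plus 3 SD, cut at about 38% in these data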
#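 System: CHO RD-HGA16 cells carrying human TAAR1 plus Gα16; Incubation: 17-24 h seeding, 75 min 37 °C dye, 30 min RT; Measured by: Fluo-8 fluorescence, 5 s baseline then 140 s kinetic read; Control set: DMSO and PEA EC100; Replication: single well for each compound.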
# TAAR1 ag confirm = human TAAR1 agonism, confirmed; 82% of 2,400 active; CHO RD-HGA16 TAAR1, Fluo-8 calcium fluorescence; scaled: DMSO 0%, maximal phenethylamine 100%; activation, % at 3 µM; shares compounds with TAAR1 agonist;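 active = activation above a cutoff set at the run's mean compound activation plus 3 SD, cut at about 39% in these data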
# Ga16 ag counter = counter-screen for TAAR1 agonists: nonselective agonists in parental cells; shares compounds with TAAR1 agonist; CHO-Ga16 parental, Fluo-8 calcium fluorescence; normalized to maximal ATP response, DMSO zero; activation, % at 3 µM; 50% of 2,400 active;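 active = activation above the run cutoff, the mean activation over all tested wells plus 3 SD, cut at about 12% in these data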;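 note: 0% = DMSO wells and 100% = maximal ATP response on the peak over basal ratio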
# TAAR1 desens = counter-screen for human TAAR1 agonists: agonists that desensitize TAAR1. shares compounds with TAAR1 agonist. CHO RD-HGA16 hTAAR1, Fluo-8 calcium, beta-PEA response inhibition. inhibition, % at 3 µM. 46% of 2,400 active;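 active = inhibition above the run cutoff, the mean inhibition of all test compounds plus 3 SD, cut at about 49% in these data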;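 note: beta-PEA stimulus applied at its EC80; loss of beta-PEA calcium signal after compound pretreatment read as receptor desensitization; 0% = DMSO with beta-PEA at EC80 and 100% = DMSO alone without agonist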
# Ga16 antag count = counter-screen for TAAR1 agonists: nonselective Ga16 antagonists | 39% of 2,400 active | shares compounds with TAAR1 agonist | inhibition, % at 3 µM | CHO-Ga16 ATP-induced calcium, Fluo-8 fluorescence | AID 651952;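 active = inhibition above the plate's mean compound inhibition plus 3 SD, computed per plate, cut at about 22% in these data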;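 note: 0% = EC80 ATP with DMSO and 100% = DMSO wells without ATP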
# * = called active by the depositor; · = no result given.
SMILES,CHRM1 PAM,TAAR1 antag,CHRM1 agonist,CHRM1 antagonist,TAAR1 agonist,TAAR1 ag confirm,Ga16 ag counter,TAAR1 desens,Ga16 antag count
C#CCN(C[C@H]1[C@H](OC(=O)Nc2cccs2)[C@H](OC(=O)Nc2cccs2)CN(C(=O)OC(C)C)N1C(=O)OC(C)C)S(=O)(=O)c1ccc(C)cc1,·,-1,·,·,0,·,·,·,·
Cc1ccc(-c2nnn(CC(=O)NCCc3ccc4c(c3)OCO4)n2)cc1,11,67*,-8,-6,78*,47*,10,23,16
CSCCC(C(=O)NC(C)(C)C)n1c(-c2ccc3c(c2)OCO3)nc2ccccc21 (stereo unspecified),·,-19,·,·,-2,·,·,·,·
O=C(NCCc1ccccc1)c1nc2nc(-c3cccs3)cc(C(F)(F)F)n2n1,5,84*,-4,-3,84*,91*,4,90*,18
Cc1cccc(C(=O)Oc2ccc(/C=N/NC(=O)Cc3ccc([N+](=O)[O-])cc3)cc2)c1,-2,-19,-1,1,3,·,·,·,·
CCOC(=O)[C@]12CCCC=C1N(CCc1ccc(OC)c(OC)c1)C(=O)[C@H](CC(=O)NCCCCc1ccccc1)C2,·,5,·,·,1,·,·,·,·
CCc1ccc(C(=O)NCc2ccc(Cl)cc2)cc1,3,33,-7,-4,65*,2,21*,8,15
COc1ccc(CC(N)c2csc(Nc3cc(Oc4ccccc4)ncn3)n2)cc1 (stereo unspecified),-10,35,-2,19,56*,58*,32*,52*,42*
CCCNC(=O)Cn1sc2nc(C)cc(C)c2c1=O,2,-13,3,-4,52*,37,21*,24,18
CC(=O)c1cccc(NC(=S)NC(=O)Cc2ccc(Cl)cc2)c1,12,57*,21*,-3,94*,106*,59*,85*,47*
CC1(C(=O)NCc2ccco2)CCN1C(=O)C1(c2ccccc2)CC1 (stereo unspecified),12,-11,-2,-23,0,·,·,·,·
O=C(CSCc1c(F)cccc1Cl)NCCc1ccccc1,2,12,-5,-9,43*,80*,1,39,-2
COc1ccc(C(=O)NCC(=O)OCC(=O)c2c[nH]c3ccccc23)cc1,-1,3,-3,-3,32,·,·,·,·
COc1ccc(C=NCC2OCCc3ccccc32)cc1OC (stereo unspecified),8,·,-6,3,·,·,-1,·,7
O=C(Cc1ccc(Cl)cc1)NC(=S)Nc1ccccc1N1CCOCC1,2,52*,3,-2,65*,72*,44*,57*,34*
CNC(=S)NNC(=O)Cc1ccc(OC)cc1,2,4,-2,-5,2,·,·,·,·
Cc1ccc(NC(=O)CN(C)C(=O)C(c2ccccc2)c2ccccc2)cc1,4,6,-5,-1,0,·,·,·,·
Cc1cccc(C(=O)NC(=S)NNC(=O)c2ccc(Cl)cc2)c1,-29,104*,93*,37*,171*,159*,121*,107*,93*
Cc1sc2ccc3sccc3c2[n+]1C,5,13,11,-4,48*,14,8,11,10
O=C(NNC(=S)NC(=O)c1cccc([N+](=O)[O-])c1)c1ccc(Br)cc1,10,14,1,-2,99*,107*,81*,77*,44*
Cc1cc(=O)[nH]c(SCC(=O)NCCc2ccccc2)n1,6,·,-2,0,·,·,3,·,13
Cc1cccc(N2CCN(C(=S)Nc3ccc4nc(N5CCN(C)CC5)cc(C)c4c3)CC2C)c1 (stereo unspecified),5,85*,-2,-9,93*,103*,44*,94*,35*
COC(=O)c1cc2c(c3c4cc(F)ccc4n(S(=O)(=O)c4ccc(C)cc4)c13)C(=O)N(Cc1ccc(C(F)(F)F)cc1)C2,·,-28,·,·,0,·,·,·,·
CCN(c1ccc(OCC(=O)OCC(=O)c2c(N)n(C)c(=O)n(C)c2=O)cc1)S(=O)(=O)c1ccccc1,-3,-21,-3,8,3,·,·,·,·
O=C(Cc1ccccc1)NC(=S)Nc1cccc(C(F)(F)F)c1,0,43,-2,-7,55*,33,15*,38,18
SMILES,CHRM1 PAM,TAAR1 antag,CHRM1 agonist,CHRM1 antagonist,TAAR1 agonist,TAAR1 ag confirm,Ga16 ag counter,TAAR1 desens,Ga16 antag count
COc1ccc(-c2ccc3[nH]c4c(c3c2)CCN2C(=O)[C@@H]([C@H](C)O)[C@@H](N(C)C(=O)Nc3cc(Cl)cc(Cl)c3)C[C@@H]42)cc1,0,1,-1,1,1,·,·,·,·
Cc1ccc(NS(=O)(=O)c2ccc(NC(=O)N3CCCCC3)cc2)cc1,8,-4,11,-10,52*,46*,14*,15,21
COc1cc(OC)cc(C(=O)NC(C(=O)NCCc2ccccn2)C(C)C)c1 (stereo unspecified),10,-13,-7,-14,7,·,·,·,·
CCOc1ccc(N2C(=O)CC(NCc3ccc(S(N)(=O)=O)cc3)C2=O)cc1 (stereo unspecified),6,-11,-2,-12,45*,6,2,-13,-2
O=C1CCCN1C1CCN(Cc2ccccc2)S(=O)(=O)N1 (stereo unspecified),·,-26,·,·,4,·,·,·,·
CCCCc1c(Cc2ccccc2)ncn1CCc1ccccc1OC,·,55*,·,·,49*,68*,7,60*,56*
CCOc1ccc(/C=N/NC(=O)c2nnn(-c3nonc3N)c2-c2cccs2)cc1,-2,70*,44*,27,125*,120*,91*,76*,46*
O=c1c2ccccc2nc(COc2ccccc2)n1/N=C/c1c[nH]c2ccccc12,3,16,-4,1,5,·,·,·,·
COc1cc(C=NCC2OCCc3ccccc32)cc(OC)c1 (stereo unspecified),6,·,-8,0,·,·,0,·,9
COc1cc(CNc2ncnc3c2ncn3[C@H]2CN(CCc3ccccc3)C[C@@H](CO)O2)cc(OC)c1OC,9,-19,-2,-14,59*,64*,1,18,9
